CCR6 antagonist: antagonists of human CCR6 receptor. inhibition, % at 20 µM. hit rate 0.49% among 340,000. P51684. CHO-K1 CCR6 PathHunter beta-arrestin, luminescence, CCL20-stimulated;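 active = compounds whose inhibition of the agonist-driven luminescence signal at 20 µM reaches about 50%, limit read from the data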;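 note: cells stimulated with CCL20 at 14 nM final; plate controls were DMSO with CCL20 for no effect and DMSO without agonist for full effect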
APJ antag: antagonists of human APJ apelin receptor. AID 2521. CHO-K1 APJ beta-arrestin complementation, luminescence. hit rate 0.32% among 330,000. inhibition, % at 20 µM. P35414;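 active = inhibition above about 40% at 20 µM, limit read from the data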;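 note: cells challenged with 10 nM apelin-13 agonist together with compound; plate controls were apelin-13 plus DMSO wells for no effect and DMSO wells lacking apelin-13 for full effect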
CXCR6 block: CXCR6 (human) receptor inhibition. O00574. CHO-K1 PathHunter CXCR6 beta-arrestin, luminescence. inhibition, % at 20 µM. hit rate 0.36% among 360,000; in the data active = inhibition above about 34%, passing the limit was not always enough;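 note: antagonist mode with CXCL16 agonist at 10 nM final; 0% = 10 nM CXCL16 with DMSO and 100% = unstimulated wells without agonist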
Target sequence (O00574 whole entry, looked up): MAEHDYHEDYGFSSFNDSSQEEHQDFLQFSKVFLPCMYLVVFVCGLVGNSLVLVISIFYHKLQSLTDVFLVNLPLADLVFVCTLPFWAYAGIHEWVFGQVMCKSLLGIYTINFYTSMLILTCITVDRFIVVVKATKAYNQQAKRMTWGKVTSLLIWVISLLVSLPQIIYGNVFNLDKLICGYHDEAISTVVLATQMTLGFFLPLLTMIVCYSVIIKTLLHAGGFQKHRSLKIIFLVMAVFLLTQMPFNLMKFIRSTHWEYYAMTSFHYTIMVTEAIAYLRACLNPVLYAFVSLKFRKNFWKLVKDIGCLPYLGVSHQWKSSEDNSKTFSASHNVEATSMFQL
APJ ag: activates the human apelin receptor APJ | AID 2520 | hit rate 0.11% among 330,000 | CHO-K1 APJ PathHunter beta-arrestin, luminescence; 0% DMSO wells, 100% apelin | activation, % at 20 µM;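 active = activation more than six SD over the plate average, tested at 20 µM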;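 note: 0% = DMSO alone and 100% = apelin-13 at 10 nM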
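assay system = CHO-K1 APJ beta-arrestin complementation cell line | input = cell density 1000 per well | dosing = compound 20 µM once, DMSO 1% | timing = compound 90 min 25 °C, reagent 1 h | measured by = luminescence from split beta-galactosidase complementation, Galacton Star/Emerald II substrate | read-out basis = APJ agonist activity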
EBI2 block: antagonists of human EBI2 receptor; P32249; EBI2 beta-arrestin recruitment, luminescence, 7a,25-OHC stimulated; inhibition, % at 5 µM; hit rate 0.81% among 360,000; AID 651636; in the data active = inhibition above about 38%;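 note: enzyme fragment complementation signal reports receptor beta-arrestin coupling in cells; 0% = agonist plus DMSO wells and 100% = wells without agonist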
EBI2 conf: EBI2 (human) antagonism, single concentration confirmation. EBI2 beta-arrestin luminescence, 7a,25-OHC antagonism. inhibition, % at 5 µM. hit rate 29% among 2,400. shares compounds with EBI2 block;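 active = inhibition of at least 50%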
EBI2 ag: EBI2 agonism counter-screen; shares compounds with EBI2 block; EBI2-expressing cells, agonist mode, luminescence, 60 min; 0% vehicle, 100% 7α,25-dihydroxycholesterol control; activation, % at 5 µM; 2,400 tested, under 10 active;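 active = activation of at least 50%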
bGal counter: inhibits E. coli beta-galactosidase, counter-screen for EBI2 antagonists. shares compounds with EBI2 block. purified beta-galactosidase, luminescent Galacton Star, 15 min. inhibition, % at 5 µM. hit rate 1% among 2,400. AID 652176;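 active = replicate-average signal at least 3 plate SD below neutral wells, shown as high inhibition, flagging enzyme-inhibiting false positives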;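 note: 0% = DMSO wells with enzyme and 100% = wells lacking enzyme; higher means stronger loss of beta-gal luminescence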
* marks the source's active call; other numbers are inactive results; . = not tested or not shown. Only some compounds are listed: those with a hit (about 1.5% of all), similar ones and a draw of the others.

SMILES | CCR6 antagonist | APJ antag | CXCR6 block | APJ ag | EBI2 block | EBI2 conf | EBI2 ag | bGal counter
Cc1cc(/C=C(\C#N)C(=O)NCCc2c[nH]c3ccccc23)c(C)n1C | 19 | 2 | 12 | -1 | 11 | . | . | .
Cc1nc(CS(=O)(=O)c2ccccc2)cc(Sc2ccc(Cl)cc2)n1 | 26 | -4 | -1 | -1 | 46* | 29 | -1 | -11
CNC(=S)N1N=C(c2ccc(OC)cc2)CC1c1ccc(N(C)C)cc1 (configuration not stated) | 21 | 3 | 4 | -5 | 87* | 81* | 2 | 2
COc1ccc(CCNC(=O)c2cccc(C(=O)NCCc3ccc(OC)cc3)n2)cc1 | 10 | 7 | 10 | 6 | 50* | 38 | 0 | -23
COc1ccc2c(Cl)cc(NC(=O)Nc3c(C)cccc3C)nc2c1 | . | . | 0 | . | 16 | . | . | .
COc1ccc(S(=O)(=O)N2CCN(C(=S)NCCc3ccccc3)CC2)cc1 | 7 | -44 | -4 | 13 | 12 | . | . | .
Cc1ccc2ccccc2c1C(O)c1ncc(-c2ccccc2F)[nH]1 (configuration not stated) | . | . | -4 | . | -7 | . | . | .
Cc1ccc2[nH]c(C(=O)N3CCN(c4cccc(Cl)c4)CC3)cc2c1 | -15 | -28 | -6 | -2 | 54* | 47 | 0 | 6
COc1cc(CN2C[C@@H](CO)O[C@@H](n3cnc4c(NCc5ccncc5)ncnc43)C2)cc(OC)c1OC | . | . | 1 | . | -10 | . | . | .
CC(C)C[C@@H]1COc2cc(N3CCC[C@H]3CO)ccc2S(=O)(=O)N1 | . | . | -7 | . | -11 | . | . | .
CCCCn1nnnc1C(c1cc2ccccc2o1)N1CCCC1 (configuration not stated) | . | . | 3 | . | -10 | . | . | .
CC1(C(=O)NS(=O)(=O)c2ccc(F)cc2F)CCN1C(=O)C/C=C/c1ccccc1 (configuration not stated) | . | . | 0 | . | 0 | . | . | .
COc1ccc(C(=O)NC(=S)Nc2cc3oc4ccccc4c3cc2OC)cc1 | 1 | 0 | -12 | 12 | 48* | 36 | 0 | 8
CC(C)c1ccc(S(=O)(=O)/N=C2/C=C(Sc3ncn[nH]3)C(=O)c3ccccc32)cc1 | 7 | . | 9 | . | 11 | . | . | .
Cc1ccc2[nH]c(C(=O)N3CCN(C=O)CC3)cc2c1 | -9 | -1 | -4 | -2 | 75* | 28 | 1 | 10
Cc1ccc(CNC(=O)c2ccc(-n3cccc3)cc2)cc1 | 14 | . | -2 | . | 47* | 3 | -1 | -11
C[C@@H]1CN([C@H](C)CO)C(=O)CCCn2nncc2CO[C@@H]1CN(C)S(=O)(=O)c1cccc(F)c1 | . | . | 4 | . | 56* | 27 | 0 | 5
